Legend:
[1] = tested on: Mycobacterium tuberculosis; experiment: Inhibition of Mycobacterium tuberculosis N-terminal His-tagged BioA assessed as temperature of denaturation shift by […]
Summary of the method: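 Differential scanning fluorimetry with 0.05 mg/mL holo BioA in 25 mM HEPES pH 7.5, 50 mM NaCl, 5× SYPRO Orange, and 5 mM fragment from 200 mM DMSO stock. Heated 55–100 °C in 0.5 °C steps with 60 s dwell. Tm taken at the first-derivative peak; the shift is against the mean of DMSO-only controls on the same plate. Four replicates, mean with standard error.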

[2] = Inhibition of Mycobacterium tuberculosis N-terminal His-tagged BioA assessed as dissociation constant by isothermal titration calorimetry
Summary of the method: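 Isothermal titration calorimetry at 25 °C in 25 mM HEPES pH 7.5, 50 mM NaCl, with 100 µM PLP-saturated His-tagged BioA (E. coli-expressed) in the cell. Ligand at 1.0, 1.5 or 2.0 mM, DMSO matched, given as 2 µL injections 150 s apart with stirring at 750 rpm. First injection discarded; heats of dilution corrected. KD = 1/KA from curve fit, averaged over three replicates.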

[3] = tested on: Mycobacterium tuberculosis; experiment: Antimycobacterial activity against Mycobacterium tuberculosis BioA-UE strain assessed as growth inhibition after 9 days by Whole cell growth assay in presence of 1000 nM biotin; assay type: functional, organism-based; settings: 216 h
Summary of the method: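 Mtb BioA-underexpressing strain pregrown in Sauton's medium with 1000 nM biotin to OD580 1.0–1.2, washed twice in biotin-free Sauton's medium, and seeded at OD580 0.03 in medium with 1000 nM biotin plus 200 ng/mL anhydrotetracycline. Compounds were tested at 2-fold serial dilutions, 1000 to 3.9 µM final, against no-compound controls. OD read after nine days at 37 °C, in triplicate; MIC calculated from growth.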

[4] = tested on: Mycobacterium tuberculosis; experiment: Antimycobacterial activity against Mycobacterium tuberculosis H37Rv assessed as growth inhibition after 9 days by Whole cell growth assay; assay type: functional, organism-based; settings: 216 h
Summary of the method: (§1)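 Virulent H37Rv wild type pregrown in Sauton's medium with 1000 nM biotin to OD580 1.0–1.2, washed twice in biotin-free Sauton's medium, and seeded at OD580 0.03 in biotin-free medium or with 1000 nM biotin added. Compounds were tested at 2-fold dilutions, 1000 to 3.9 µM final, against no-compound controls. OD read after nine days at 37 °C, in triplicate; MIC calculated.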

[5] = tested on: Mycobacterium tuberculosis; experiment: Antimycobacterial activity against Mycobacterium tuberculosis H37Rv assessed as growth inhibition after 9 days by Whole cell growth assay in presence of 1000 nM biotin; assay type: functional, organism-based; settings: 216 h; summary of the method: as §1
[6] = Inhibition of Mycobacterium tuberculosis H37Rv N-terminal His-tagged BioA using KAPA substrate by in vitro biochemical assay

| Structure (SMILES) | ΔTm [1] | Kd [2] | IC50 [3] | IC50 [4] | IC50 [5] | IC50 [6] |
| --- | --- | --- | --- | --- | --- | --- |
| CC(=O)Nc1ccc2c(c1)C=CC2=O | 3.6 °C | 21.7 µM | > 1000 µM | > 1000 µM | > 1000 µM |  |
| NC(=O)c1ccc(-c2ccccn2)s1 | 6.3 °C | 6.9 µM | 39.2 µM | 249 µM | > 1000 µM |  |
| CNCc1ccc(Cn2cccn2)cc1 | 5.3 °C | 11.7 µM | > 1000 µM | > 1000 µM | > 1000 µM |  |
| O=C(c1ccccc1)C1CCNCC1 | 3.6 °C | 41.8 µM | 260 µM | 340 µM | 357 µM |  |
| NCc1ccc(Cn2cc(Cl)cn2)cc1 | -11.9 °C | 6.8 µM |  |  |  |  |
| O=c1cc(-c2ccccc2F)[nH]c2cc3c(cc12)OCO3 |  |  |  |  |  | 0.44 µM |
| NCc1nc2ccccc2s1 | -6.5 °C | 30.3 µM | 368 µM | 250 µM | 304 µM |  |
| NC(=O)c1ccc(-n2ccnc2)cc1 | 4.1 °C | 15 µM | > 1000 µM | > 1000 µM | > 1000 µM |  |

Reference: ChEMBL document CHEMBL3580577, “Fragment-based exploration of binding site flexibility in Mycobacterium tuberculosis BioA” (J Med Chem, 2015)
